Source: PubChem BioAssay (Broad Institute)
SR-BI DiI inh = inhibitors of SR-BI mediated HDL lipid uptake, primary screen, ldlA[mSR-BI] cells, fluorescence, single point. Scavenger receptor class B member 1 (Mus musculus), Q61009. ldlA[mSR-BI] CHO cells, DiI-HDL uptake fluorescence, 3 h. inhibition, % at 12.5 µM. 320,000 tested, 0.96% active;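 active = mean replicate inhibition of at least 70% and a set share of replicates each scoring 70 or more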;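 note: 0% = median of neutral control wells and 100% = median of positive control wells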
Target sequence (Q61009 whole entry, looked up): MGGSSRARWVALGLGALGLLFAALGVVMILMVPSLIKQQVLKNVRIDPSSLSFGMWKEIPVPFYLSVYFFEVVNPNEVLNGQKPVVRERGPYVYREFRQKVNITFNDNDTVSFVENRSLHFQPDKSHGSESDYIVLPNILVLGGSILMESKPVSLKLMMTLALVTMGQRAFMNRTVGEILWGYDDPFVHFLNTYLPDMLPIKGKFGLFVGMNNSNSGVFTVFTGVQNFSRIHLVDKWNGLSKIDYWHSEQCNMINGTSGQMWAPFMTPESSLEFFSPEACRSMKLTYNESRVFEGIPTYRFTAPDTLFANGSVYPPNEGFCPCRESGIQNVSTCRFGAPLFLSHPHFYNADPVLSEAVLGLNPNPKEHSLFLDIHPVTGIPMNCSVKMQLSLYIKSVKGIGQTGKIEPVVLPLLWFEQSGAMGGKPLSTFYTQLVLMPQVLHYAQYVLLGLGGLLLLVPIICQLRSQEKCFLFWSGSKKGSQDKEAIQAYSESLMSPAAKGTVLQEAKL
PvdQ inh = P. aeruginosa PvdQ acylase inhibitors, primary screen, biochemical, fluorescence, plate reader and imaging, single point; PvdQ acylase [Pseudomonas aeruginosa LESB58]; purified PvdQ acylase; 340,000 tested, 0.063% active; inhibition, % at 10 µM; in the data active = inhibition above about 30%, passing the limit was not always enough;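 note: 0% = vehicle neutral wells and 100% = reference inhibitor wells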
dFosB activator = activators of delta FosB homodimer, primary screen, biochemical, fluorescence polarization, TAMRA-CDK5 oligo, single point; Protein FosB (Mus musculus), P13346; purified delta FosB; percent of positive-control signal above neutral wells; activation, % at 25 µM; 340,000 tested, 0.99% active; AID 493131, 2011;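 active = mean activation above about 17%, with every replicate also reaching it, limit read from the data, passing the limit was not always enough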
S100A4 inh HTS = inhibitors of S100A4-myosin IIA peptide binding, primary screen, biochemical, fluorescence polarization, TAMRA-MyoIIA peptide; inhibition, % at 10.7 µM; 360,000 tested, 0.14% active; AID 652163, 2013;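 active = mean inhibition of at least 70% across replicates, with every replicate also reaching that level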
Target sequence (P26447 whole entry, looked up): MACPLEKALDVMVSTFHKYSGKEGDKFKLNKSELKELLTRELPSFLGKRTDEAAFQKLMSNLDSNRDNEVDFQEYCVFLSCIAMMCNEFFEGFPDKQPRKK
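Test system: S100A4 monomer protein; Medium: HEPES pH 7.2 with CaCl2, KCl, NaCl, DTT, Triton; Probe or stimulus: TAMRA-labelled myosin IIA heavy-chain peptide probe, 5 nM; Doses: one dose per compound; Times: polarization read 5 min after assay mix addition, stable 5–60 min; Benchmarks: neutral control DMSO, positive control TFP.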
SR-BI DiI-HDL act = activators of SR-BI mediated DiI-HDL uptake, primary screen, ldlA[mSR-BI] CHO cells, DiI fluorescence; 3 h; 100 = double the neutral-control signal; activation, % at 12.5 µM; 320,000 tested, 0.096% active;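 active = mean replicate activation of at least 60% and every replicate at or above 60%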;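 note: 0% = median plate neutral-control signal and 100% = twice that signal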
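Assay system: CHO ldlA[mSR-BI] cells, LDL receptor-null, SR-BI overexpressing; medium: Ham's F12 with 0.5% BSA, HEPES 25 mM, pH 7.4; also added: DiI-HDL 10 µg/mL; timing: 3 h uptake period with compound, 37 °C; signal: DiI fluorescence, bottom read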
RAD54 branch = inhibitors of human RAD54 branch migration, primary screen, biochemical, fluorescence, single point; DNA repair and recombination protein RAD54-like (Homo sapiens), Q92698; RAD54 Holliday junction branch migration, FAM/BHQ fluorescence; inhibition, % at 10.4 µM; 360,000 tested, 0.14% active;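 active = mean normalized replicate activity at least 40 and at least half of replicates scoring 40 or more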;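 note: 0% = median of neutral control wells and 100% = median of positive control wells; inhibitors cause a drop in the FAM fluorescence signal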
Starred values were filed as active, the others as inactive; u = inconclusive; x = no result given; + = active, no number. Shown are actives, neighbours in structure and some others; about 1.6% of the full set was active somewhere.

SMILES	SR-BI DiI inh	PvdQ inh	dFosB activator	S100A4 inh HTS	SR-BI DiI-HDL act	RAD54 branch
Cc1c(C(=O)Nc2ccncc2)sc2nc(-c3ccc(F)cc3)cn12	77*	-18	-8	4	-77	-2
O=C(Nc1ccc(N2CCCC2)cc1)c1cc(Br)ccc1Cl	56	-6	52*	0	-56	3
COc1ccc(-n2c(SCC(=O)N3CCCCC3C)nnc2-c2cccnc2)cc1 (centres undefined)	-117	-9	-7	x	117*	1
O=C(/C=C/c1cccs1)c1cc(Cl)ccc1O	-38	77*	-9	-6	38	5
O=S(=O)(NCC(c1ccc2c(c1)OCO2)N1CCOCC1)c1ccc(Cl)cc1 (centres undefined)	-21	-20	-7	0	21	7
S=c1[nH]nc(-c2cc(-c3ccccc3)n[nH]2)n1/N=C/c1ccccc1	x	-11	11	3	x	-1
COc1cc2ccc3c(CCN(C)C)cc(OC)c(OC)c3c2cc1OC	37	8	-2	1	-37	35
C[C@H]1CCCCO[C@H](CN(C)Cc2ccc3c(c2)OCO3)[C@@H](C)CN([C@@H](C)CO)C(=O)c2cc(NC(=O)NC3CCCCC3)ccc2O1	x	x	x	-3	x	11
CC(C)(C)CNC(=O)c1ccc2c(c1)S(=O)(=O)c1cc(Cl)ccc1C2=O	0	-5	3	3	0	0
C[C@H]1CN([C@@H](C)CO)C(=O)c2cc(Br)cnc2O[C@H]1CN(C)C(=O)Nc1ccccc1	x	x	x	-5	x	3
Cc1c(OCC(=O)NCCCN2CCCC2=O)ccc2c3c(c(=O)oc12)CCC3	0	-3	-17	+	0	5
COc1ccc([N+](=O)[O-])cc1NC(=O)Nc1cccc(Cl)c1	83*	-12	-5	x	-83	x
COc1ccc2c3c([nH]c2c1)[C@H](CO)N(Cc1cccc(F)c1)CC31CN(CC2CC2)C1	x	x	x	-68	x	x
Cc1nc2c(ccc3nc(NC(=O)c4ccc5c(c4)OCCO5)sc32)s1	75*	-1	u	x	-75	x
C[C@@H]1CN([C@@H](C)CO)C(=O)c2cc(-c3ccc(C#N)cc3)cnc2O[C@@H]1CN(C)C(=O)c1ccccc1	x	x	x	14	x	10
O=C(N/N=C/c1ccccn1)c1ccc(NC(=O)c2cccc([N+](=O)[O-])c2)cc1	82*	-4	-11	-7	-82	x
Cc1noc(C)c1NC(=O)Nc1cccc2c1O[C@@H](CN(C)CC1CCCCC1)[C@@H](C)CN([C@H](C)CO)C2=O	x	x	x	-8	x	-7
COc1ccc(NC(=O)N(C)C[C@@H]2OCCCC[C@@H](C)Oc3ccc(NS(=O)(=O)c4ccc(Cl)cc4)cc3C(=O)N([C@H](C)CO)C[C@@H]2C)cc1	x	x	x	139*	x	2
CCOCc1nnc(NC(=O)c2cc(OC)c(OC)c(OC)c2)s1	7	7	-14	15	-7	-5
COCC(=O)Nc1ccc2c(c1)C(=O)N(C)C[C@@H](OC)[C@@H](C)CN(C(=O)c1ccccc1F)[C@@H](C)CO2	x	x	x	-51	x	-3
O=S(=O)(NCCN1CCCC1)c1ccc(Cl)cc1	7	-8	3	0	-7	7
COc1ccccc1NC(=O)Cn1cnc2sc(C(=O)Nc3ccc(OC)c(OC)c3)c(C)c2c1=O	83*	3	3	-6	-83	-6
CC(/C=C1\SC(=S)N(CCC(=O)Nc2ccc(O)cc2)C1=O)=C\c1ccccc1	65	-2	23*	-2	-65	3
Fc1ccc(-c2cc3nc4c(c(N5CCOCC5)n3n2)CCCC4)cc1	76*	-9	-14	-5	-76	5
CSc1cccc(NC(=O)C2CCN(S(=O)(=O)c3ccc4c(c3)NC(=O)CO4)CC2)c1	-8	-7	-1	86*	x	14
SMILES	SR-BI DiI inh	PvdQ inh	dFosB activator	S100A4 inh HTS	SR-BI DiI-HDL act	RAD54 branch
COc1ccccc1/C=C\C(=O)NCC(=O)N/N=C/c1ccc(O)cc1O	8	-4	2	-1	-8	-13
Cc1ccc(C(=O)c2cc([N+](=O)[O-])ccc2N2CCCCC2)c(C)c1	75*	-7	-6	-6	-75	x
COc1cccc(-c2csc(N3CCN(C(=O)Nc4ccc(Cl)cc4)CC3)n2)c1	56	-11	-9	2	-56	x
C[C@@H]1CCCCO[C@H](CN(C)Cc2ccncc2)[C@H](C)CN([C@@H](C)CO)C(=O)c2cc(NS(=O)(=O)c3ccc(F)cc3)ccc2O1	x	x	x	-4	x	-2
CC=Cc1ccc2n(c1=O)C[C@H]1[C@H](CO)[C@@H](C(=O)NCC3CCCCC3)[C@@H]2N1C(C)=O (mixture of isomers)	x	x	x	2	x	4
Nc1nc(NCCCN2CCOCC2)nc(Nc2ccccc2F)c1[N+](=O)[O-]	5	-6	25*	4	-5	x
CCS(=O)(=O)c1ncc(Cl)c(C(=O)Nc2ccc(S(=O)(=O)N(C)c3ccccc3)cc2)n1	86*	7	-3	21	-86	5
C=CCOC(=O)c1ccc(-n2cncn2)nc1	-16	8	1	x	16	-2
Cc1cccc(NC(=O)[C@H](Cc2c[nH]c3ccccc23)NC(=O)[C@@H]2Cc3ccccc3CN2)c1	-9	-11	22*	-1	9	8
O=[N+]([O-])c1ccc(N2CCN(C(=S)Nc3ccccc3)CC2)cc1	-15	-18	-3	2	15	x
COc1ccc(C(=O)N/N=C/C(=O)c2ccccc2)cc1	6	-5	-4	-1	-6	-8
CCC(=O)Nc1ccc2c(c1)OC[C@H](C)N(C(=O)C1CC1)C[C@@H](C)[C@H](OC)CN(C)C2=O	x	x	x	-11	x	-7
Cc1cc(N/N=C/c2ccccc2O)c2ccccc2n1	0	-14	-26	0	0	104*
COc1cccc(-c2ccc3c(c2)O[C@@H](CN(C)Cc2ccncc2)[C@@H](C)CN([C@H](C)CO)S3(=O)=O)c1	x	x	x	-21	x	-15
CC(C)=CCc1c(O)cc2oc3c(CC=C(C)C)c(O)c(O)c(CC=C(C)C)c3c(=O)c2c1O	105*	-12	-8	-6	-105	-5
COc1cc(Cl)c(NC2=CC(=O)C(=O)c3ccccc32)c(OC)c1	90*	-13	-6	-1	-90	-6
